From ChEMBL document CHEMBL1127431, “Cholinergic agents structurally related to furtrethonium. 2. Synthesis and antimuscarinic activity of a series of N-[5-[(1'-substituted-acetoxy) methyl]-2-furfuryl]dialkylamines” (J Med Chem, 1994)

Tests used:
[1] = molecular target: T1, Muscarinic acetylcholine receptor M2 (Homo sapiens) (UniProt P08172); test: In vitro antimuscarinic activity against the M2 muscarinic receptor subtype in guinea pig atria; settings: Cavia porcellus; target entry is the homologue from another species
T1 sequence (whole entry): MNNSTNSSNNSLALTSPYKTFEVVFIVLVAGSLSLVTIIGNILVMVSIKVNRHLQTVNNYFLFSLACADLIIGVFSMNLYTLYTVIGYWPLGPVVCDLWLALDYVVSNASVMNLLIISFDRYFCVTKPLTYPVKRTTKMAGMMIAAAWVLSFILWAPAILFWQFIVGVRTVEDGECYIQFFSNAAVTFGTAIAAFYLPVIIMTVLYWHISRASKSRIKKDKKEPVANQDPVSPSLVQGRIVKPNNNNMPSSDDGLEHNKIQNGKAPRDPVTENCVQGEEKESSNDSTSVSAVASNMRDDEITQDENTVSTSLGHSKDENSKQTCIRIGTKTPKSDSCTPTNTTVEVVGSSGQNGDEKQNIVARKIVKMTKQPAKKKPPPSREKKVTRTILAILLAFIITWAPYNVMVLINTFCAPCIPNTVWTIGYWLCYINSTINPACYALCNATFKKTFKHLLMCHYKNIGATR
In short: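 Guinea pig atria (both), fasted overnight, resting tension 1 g, force recorded; 30–45 min equilibration. Cumulative carbachol curves in 0.25 log-unit increments, repeated until two matched, then final curve after ≥30 min with test compound. E50 from four-parameter logistic fit; pKb = log(DR−1) − log[B], mean ± SE.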

[2] = molecular target: Muscarinic acetylcholine receptor M3 (Rattus norvegicus) (UniProt P08483); test: In vitro antimuscarinic activity against the M3 muscarinic receptor subtype in rat bladder
In short: (§1)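 Rat urinary detrusor strips (extratrigonal, 1 cm × 2 mm), fasted overnight, isotonic recording at 1 g resting tension; 30–45 min equilibration. Cumulative furtrethonium curves in 0.5 log-unit increments, repeated until two matched, then final curve after ≥30 min with test compound. E50 by four-parameter logistic fit; pKb = log(DR−1) − log[B], mean ± SE.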

[3] = molecular target: Muscarinic acetylcholine receptor M3 (Rattus norvegicus) (UniProt P08483); test: In vitro antimuscarinic activity against the M3 muscarinic receptor subtype in rat ileum; type: tissue-based
In short: as §1, with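 “Rat longitudinal ileum segments (~2 cm),” for “Rat urinary detrusor strips (extratrigonal, 1 cm × 2 mm),”, “at 0.5” for “at 1”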

Sequence of Muscarinic acetylcholine receptor M3 (Rattus norvegicus) (P08483 whole entry, looked up): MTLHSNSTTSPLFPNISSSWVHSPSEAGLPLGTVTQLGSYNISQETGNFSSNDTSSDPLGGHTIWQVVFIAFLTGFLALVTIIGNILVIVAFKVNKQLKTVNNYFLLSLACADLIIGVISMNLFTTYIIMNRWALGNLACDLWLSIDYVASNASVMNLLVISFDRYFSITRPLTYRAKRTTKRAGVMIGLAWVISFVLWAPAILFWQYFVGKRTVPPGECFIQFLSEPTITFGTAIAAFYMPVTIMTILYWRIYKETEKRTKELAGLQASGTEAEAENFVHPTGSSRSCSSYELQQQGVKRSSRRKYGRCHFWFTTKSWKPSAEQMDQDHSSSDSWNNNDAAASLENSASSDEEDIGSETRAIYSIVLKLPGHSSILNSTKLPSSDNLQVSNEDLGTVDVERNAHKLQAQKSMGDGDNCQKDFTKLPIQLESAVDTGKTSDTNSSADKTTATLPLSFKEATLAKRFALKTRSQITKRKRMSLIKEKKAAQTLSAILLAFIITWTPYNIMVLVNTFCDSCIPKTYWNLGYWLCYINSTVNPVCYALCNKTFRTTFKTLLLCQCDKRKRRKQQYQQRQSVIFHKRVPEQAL

CN(C)Cc1ccc(COC(=O)C(O)(C2CCCCC2)C2CCCCC2)o1 gave a pKb [1] of under 5, a pKb [2] of 7.2 and a pKb [3] of 7.1.
In the case of CN(C)Cc1ccc(COC(=O)C(c2ccccc2)C2CCCCC2)o1 (stereo not given), the pKb [1] is reported as 5.9, the pKb [2] is reported as 7.2 and the pKb [3] is reported as 7.3.
With O=C(OCc1ccc(CN2CCCCC2)o1)C(c1ccccc1)C1CCCCC1 (stereo not given) the pKb [1] was under 5, the pKb [2] was 5.3 and the pKb [3] was 6.3.
For CN(C)Cc1ccc(COC(=O)C(c2ccccc2)c2ccccc2)o1, the pKb [1] was 5.9, the pKb [2] was 6.5 and the pKb [3] was 6.5.
Work on CCCN(C)Cc1ccc(COC(=O)C(c2ccccc2)C2CCCCC2)o1 (stereo not given) yielded a pKb [1] of under 5, a pKb [2] of 6 and a pKb [3] of 6.8.
O=C(OCc1ccc(CN2CCCCC2)o1)C(c1ccccc1)c1ccccc1 was tested, and the pKb [1] was under 5, the pKb [2] was 6.2 and the pKb [3] was 6.
CN(Cc1ccc(COC(=O)C(c2ccccc2)C2CCCCC2)o1)C1CCCCC1 (stereo not given) was tested, and the pKb [1] was under 4.5, the pKb [2] was under 5 and the pKb [3] was 6.5.
For O=C(OCc1ccc(CN2CCOCC2)o1)C(c1ccccc1)C1CCCCC1 (stereo not given), the pKb [1] was under 5, the pKb [2] was 5.7 and the pKb [3] was 5.5.
In the case of CCN(CC)Cc1ccc(COC(=O)C(c2ccccc2)C2CCCCC2)o1 (stereo not given), the pKb [1] is reported as under 5, the pKb [2] is reported as 6 and the pKb [3] is reported as 6.7.
Molecule CN(C)Cc1ccc(COC(=O)C2c3ccccc3Oc3ccccc32)o1 has a pKb [1] of 6.5, a pKb [2] of 6.6 and a pKb [3] of 7.1.
CN(C)Cc1ccc(COC(=O)C2c3ccccc3-c3ccccc32)o1 was tested, and the pKb [1] was 4.8, the pKb [2] was 5.6 and the pKb [3] was 5.8.
In the case of CCCCCN(C)Cc1ccc(COC(=O)C(c2ccccc2)C2CCCCC2)o1 (stereo not given), the pKb [1] is reported as under 5, the pKb [2] is reported as under 5 and the pKb [3] is reported as 6.9.
Work on CC(C)N(C)Cc1ccc(COC(=O)C(c2ccccc2)C2CCCCC2)o1 (stereo not given) yielded a pKb [1] of 5, a pKb [2] of 6.7 and a pKb [3] of 7.
In the case of O=C(OCc1ccc(CN2CCC(O)CC2)o1)C(c1ccccc1)C1CCCCC1 (stereo not given), the pKb [1] is reported as under 5, the pKb [2] is reported as 6 and the pKb [3] is reported as 6.5.
CN(Cc1ccccc1)Cc1ccc(COC(=O)C(c2ccccc2)C2CCCCC2)o1 (stereo not given) showed a pKb [1] of under 5, a pKb [2] of under 5 and a pKb [3] of under 5.
